PMC9064169 (ACS chemical biology, 2021)
Numbering of substitutions follows the chain as printed. “Also recorded” adds a separate entry of the source. Like-named read-outs stand apart in the source and are kept apart here.

Key:
MN9D cells = assay: Cytotoxicity / viability in MN9D cells; assay type: cell-based; details: 24 h treatment
[1] = target: His516Ala mutant Nurr1 LBD (Homo sapiens, UniProt P43354, H516A); assay: MST binding to His516Ala mutant Nurr1 LBD
[2] = target: endogenous full-length Nurr1 (Mus musculus, UniProt Q06219); assay: qPCR of Nurr1 target gene transcripts; assay type: cell-based; details: 24 h
In short: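 Mouse MN9D cells treated with test compound at 10 μM, or over a concentration series, for 24 h. Vehicle was DMSO. mRNA was isolated and Th and Vmat2 transcripts were measured by qPCR. Values were normalized to housekeeping gene Hprt and expressed as fold-change over DMSO-treated cells. Values are from three or more independent measurements ± SD.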

[3] = target: T1, Arg563Ala mutant Nurr1 LBD (Homo sapiens, UniProt P43354, R563A); assay: MST binding to Arg563Ala mutant Nurr1 LBD
T1 sequence (P43354 360-595 R563A limits assumed): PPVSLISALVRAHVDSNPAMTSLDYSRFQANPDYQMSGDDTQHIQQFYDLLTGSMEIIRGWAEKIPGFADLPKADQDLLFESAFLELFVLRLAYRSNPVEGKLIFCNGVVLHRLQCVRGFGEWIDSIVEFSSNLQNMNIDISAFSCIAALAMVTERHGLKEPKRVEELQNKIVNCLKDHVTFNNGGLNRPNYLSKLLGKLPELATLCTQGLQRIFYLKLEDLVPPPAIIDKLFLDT

[4] = target: T2, Arg563Ala His516Ala double mutant Nurr1 LBD (Homo sapiens, UniProt P43354, H516A/R563A); assay: MST binding to Arg563Ala/His516Ala double mutant Nurr1 LBD
T2 sequence (P43354 360-595 H516A/R563A limits assumed): T1 sequence (P43354 360-595 R563A limits assumed) with H157A

LBD of RXRα = target: T3, LBD of RXRα (Homo sapiens, UniProt P19793); assay: Binding to the LBD of RXRα
T3 sequence (P19793 227-458 limits assumed): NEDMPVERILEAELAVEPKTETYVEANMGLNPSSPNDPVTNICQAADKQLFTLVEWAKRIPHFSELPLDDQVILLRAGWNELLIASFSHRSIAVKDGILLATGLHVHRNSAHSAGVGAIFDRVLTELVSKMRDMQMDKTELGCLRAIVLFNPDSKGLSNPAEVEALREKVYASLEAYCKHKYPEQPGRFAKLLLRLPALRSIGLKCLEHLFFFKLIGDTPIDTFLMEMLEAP

[5] = target: Nurr1 ligand binding domain (LBD) (Homo sapiens, UniProt P43354); assay: Microscale thermophoresis
In short: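 KD for the Nurr1 LBD measured by microscale thermophoresis, with 0.1% of the surfactant Pluronic F127 present. To exclude non-specific binding by aggregates, the assay was repeated at increasing Pluronic F127 concentrations. Values are from three or more independent measurements ± SD.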

[6] = target: full-length Nurr1 (NBRE response element) (Homo sapiens, UniProt P43354); assay: Luciferase reporter assay, full-length receptor on NBRE response element; assay type: cell-based
[7] = Chemical stability in solution; assay type: physicochemical; details: observed during data acquisition; see references 26-28
zebrafish = details: cited from earlier work
[8] = cited from earlier work
[9] = MN9D cells, 10 μM, normalized to Hprt

Nurr1 ligand binding domain (LBD), sequence (P43354 360-595 limits assumed): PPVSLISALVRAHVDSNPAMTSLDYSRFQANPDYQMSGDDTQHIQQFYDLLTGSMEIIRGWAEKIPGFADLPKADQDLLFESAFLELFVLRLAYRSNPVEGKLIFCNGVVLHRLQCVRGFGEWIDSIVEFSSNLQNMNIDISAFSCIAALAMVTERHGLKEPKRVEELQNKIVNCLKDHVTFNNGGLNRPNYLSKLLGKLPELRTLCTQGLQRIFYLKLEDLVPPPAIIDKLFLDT
endogenous full-length Nurr1, sequence (Q06219 whole entry): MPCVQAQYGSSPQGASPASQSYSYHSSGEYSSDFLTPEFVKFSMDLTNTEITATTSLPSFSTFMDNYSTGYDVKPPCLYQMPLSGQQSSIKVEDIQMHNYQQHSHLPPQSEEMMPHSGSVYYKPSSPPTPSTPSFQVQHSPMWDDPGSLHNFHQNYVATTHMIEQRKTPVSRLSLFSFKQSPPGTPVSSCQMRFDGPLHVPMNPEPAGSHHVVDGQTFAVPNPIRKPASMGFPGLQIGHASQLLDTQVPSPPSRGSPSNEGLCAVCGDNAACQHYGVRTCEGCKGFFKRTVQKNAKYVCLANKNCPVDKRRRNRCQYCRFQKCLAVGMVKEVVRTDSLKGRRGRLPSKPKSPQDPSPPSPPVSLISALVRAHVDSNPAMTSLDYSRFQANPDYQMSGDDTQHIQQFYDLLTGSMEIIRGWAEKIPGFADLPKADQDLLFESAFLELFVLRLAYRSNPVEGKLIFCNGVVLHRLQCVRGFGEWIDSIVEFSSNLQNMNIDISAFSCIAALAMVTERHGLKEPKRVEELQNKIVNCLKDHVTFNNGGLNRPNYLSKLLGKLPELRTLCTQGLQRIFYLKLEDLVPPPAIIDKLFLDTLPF
His516Ala mutant Nurr1 LBD, sequence (P43354 360-595 H516A limits assumed): as the sequence (P43354 360-595 limits assumed) above, with H157A counted along it
full-length Nurr1 (NBRE response element), sequence (P43354 whole entry, species assumed): as the sequence (Q06219 whole entry) above, with S131T, S134G, D354E counted along it

Brc1ccc2[nH]ccc2c1 [5-bromoindole]
Cytotoxicity in MN9D cells (MN9D cells): somewhat toxic to cells under certain conditions (≥10 μM, 24 h)
Binding affinity for His516Ala mutant relative to wildtype [1]: statistically unchanged
Th expression, fold-change relative to vehicle (DMSO) [2, 9]: 2.2 fold
Vmat2 expression, fold-change relative to vehicle (DMSO) [2, 9]: 2.5 fold
Binding to Arg563Ala mutant relative to wildtype [3]: eliminated
Binding to Arg563Ala/His516Ala double mutant relative to wildtype [4]: eliminated

Clc1ccc2[nH]ccc2c1 [5-chloroindole]
Cytotoxicity in MN9D cells (MN9D cells): non-cytotoxic; also recorded: not cytotoxic
Saturable binding to the LBD of RXRα (LBD of RXRα): does not exhibit saturable binding
Effect of increasing surfactant concentration on affinity for the Nurr1 LBD ([5]; MST binding assay): only has a minor effect
Affinity for the Nurr1 LBD compared with reference ligands ([5]; in vitro and in luciferase reporter assays): comparable to DHI and amodiaquine
Improvement of affinity relative to wildtype, His516Ala mutant [1]: ~ 2 fold
Vmat2 expression, fold-change relative to vehicle (DMSO) [2, 9]: 2.4 fold
Potency in MN9D cells compared with reference ligands ([2]; Th and Vmat2 expression): superior to that of DHI and amodiaquine
Improvement of affinity relative to wildtype, Arg563Ala mutant [3]: ~ 2 fold
Activity of Nurr1 in luciferase reporter assay (full-length receptor, NBRE) [6]: stimulates the activity of Nurr1
Improvement of affinity relative to wildtype, double mutant [4]: ~ 2 fold
Chemical stability in solution [7]: stable

Nc1ccc2cc[nH]c2c1 [6-aminoindole]
Cytotoxicity in MN9D cells (MN9D cells): significant cytotoxicity
Chemical stability in solution [7]: autooxidation and polymerization in solution

Oc1ccc2cc[nH]c2c1 [6-hydroxyindole]
Cytotoxicity in MN9D cells (MN9D cells): significant cytotoxicity
Chemical stability in solution [7]: autooxidation and polymerization in solution

Oc1cc2cc[nH]c2cc1O [DHI, 5,6-dihydroxyindole]
Expression of th and vmat2 in zebrafish (zebrafish): stimulates the expression of th and vmat2
Chemical stability in solution [8]: readily auto-oxidizes and polymerizes

CCN(CC)Cc1cc(Nc2ccnc3cc(Cl)ccc23)ccc1O [amodiaquine, reference compound]
Kd [5]: 8 ± 1.5 µM
